ChEMBL document CHEMBL1157842, “Novel derivatives of 1,3,4-oxadiazoles are potent mitostatic agents featuring strong microtubule depolymerizing activity in the sea urchin embryo and cell culture assays” (Eur J Med Chem, 2010)
Calls of active or inactive are those of the source.

Legend:
A549 [1] = assay: Cell cycle arrest in human A549 cells assessed as accumulation at G2/M phase after 24 hrs using propidium iodide staining by flow cytometry; type: functional, cell-based
Procedure, shortened: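 A549 cells seeded at 5 × 10⁵ per 50 mm dish and treated 24 h, with 0.4% DMSO as negative control. Cells were trypsinized, fixed in 70% ethanol at −20 °C, then treated with RNase 1 mg/mL for 30 min at 37 °C and propidium iodide for 30 min at 37 °C. DNA content of 10000 cells measured by flow cytometry; EC50 for G2/M accumulation.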

Paracentrotus lividus [2] = assay: Cytotoxicity against Paracentrotus lividus embryo assessed as embryo spinning after 9 to 12 hrs fertilization and 0.5 to 20 hrs treatment; type: functional, organism-based
Procedure, shortened: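 Paracentrotus lividus free-swimming blastulae treated just after hatching (9–12 h post-fertilization). Behavior was monitored by light microscopy and embryo spinning scored as threshold concentration. Embryos were held in filtered sea water at room temperature with paddle agitation. Compound stocks were in 95% EtOH or DMSO diluted in EtOH; maximal tolerated final DMSO 0.05%, EtOH 1%.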

[3] = Inhibition of tubulin polymerization at 10 uM
A549 [4] = assay: Induction of microtubule disruption in human A549 cells at 5 uM after 8 hrs by indirect immunofluorescence microscopic analysis; type: functional, cell-based
Procedure, shortened: (§1)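 A549 cells on glass coverslips (2 × 10⁴ per coverslip) exposed 8 h at 37 °C, 5% CO₂, with 0.6% DMSO as negative control. Fixed cells were stained with mouse anti-α-tubulin (1:400) and Alexa Fluor 488 goat anti-mouse IgG (1:200). Microtubule network examined by fluorescence microscopy.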

Paracentrotus lividus [5] = assay: Antimitotic activity against Paracentrotus lividus embryo assessed as cleavage arrest after 10 to 15 mins fertilization 45 to 60 mins before first mitotic cycle completeion; type: functional, organism-based
Procedure, shortened: (§2)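 Paracentrotus lividus embryos, gametes obtained by intracoelomic 0.5 M KCl injection. Fertilized eggs ([…] post-fertilization, 45–60 min before first mitosis) were exposed to 2-fold decreasing concentrations, at up to 3000 embryos/mL in filtered sea water at room temperature. Stocks were 5 mM in 95% EtOH or 5–10 mM in DMSO, diluted 10-fold with 95% EtOH. Read-out was scored at 2.5–6 h: threshold concentration for cleavage alteration or full mitotic arrest. Duplicate measurements.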

A549 [6] = assay: Cytotoxicity against human A549 cells after 24 hrs by MTT assay; type: functional, cell-based; conditions: A549, 24 h
Procedure, shortened: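 A549 cells in DMEM/10% FBS at 3 × 10³ cells/well, treated 24 h (8 wells per concentration), with 0.4% DMSO as control. MTT (final 0.5 mg/mL) was added for the last 2 h and formazan dissolved in DMSO containing 10% SDS/0.6% acetic acid. OD read at 590 nm (690 nm reference). Three repeats; IC50 from sigmoidal fit.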

Bos taurus = species on record: Bos taurus; assay: Inhibition of purified bovine brain tubulin polymerization at 10 uM after 1 hr by VEC-DIC microscopic analysis
Procedure, shortened: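 Bovine brain tubulin (1.2 mg/mL) in BRB80 (80 mM PIPES pH 6.8, 1 mM MgCl₂, 1 mM EGTA) was polymerized with 10% DMSO and 0.5 mM GTP. It was then incubated 1 h at 37 °C with compound, using 0.6% DMSO as negative control. Microtubule assembly was scored by VEC-DIC video microscopy.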

Paracentrotus lividus [7] = assay: Antiproliferative activity against Paracentrotus lividus embryo assessed as cleavage alteration after 10 to 15 mins fertilization 45 to 60 mins before first mitotic cycle completeion; type: functional, organism-based; procedure, shortened: as §2
A549 [8] = assay: Induction of microtubule disruption in human A549 cells at 20 uM after 8 hrs by indirect immunofluorescence microscopic analysis; type: functional, cell-based
A549 [9] = assay: Induction of microtubule disruption in human A549 cells at 25 uM after 8 hrs by indirect immunofluorescence microscopic analysis; type: functional, cell-based; procedure, shortened: as §1
Paracentrotus lividus [10] = assay: Toxicity in Paracentrotus lividus embryo assessed as mortality at => 1 uM after 9 to 12 hrs fertilization; type: organism-based; conditions: in vivo
[11] = Homo sapiens, A549, 24 h, read-out: EC50

| Compound | EC50 (Paracentrotus lividus [2]) | EC50 (Paracentrotus lividus [5]) | EC50 (Paracentrotus lividus [7]) | further results |
| --- | --- | --- | --- | --- |
| c1cc(CNc2csnc2-c2nnc(Nc3ccc4c(c3)OCCO4)o2)ccn1 | 100 nM | 5 nM | 2 nM | EC50 (A549 [1]; [11]): 63 nM; EC50 (A549 [1]; a549): Dose-dependent effect; Activity [3]: Active; Activity (A549 [4]): Active; IC50 (A549 [6]): 53.5 nM; Activity (Bos taurus): Active |
| COc1ccc(/C=C\c2cc(OC)c(OC)c(OC)c2)cc1OP(=O)(O)O [FOSBRETABULIN DISODIUM] | 1000 nM | 10 nM | 5 nM | – |
| c1cncc(CNc2cn[nH]c2-c2nnc(Nc3ccc4c(c3)OCCO4)o2)c1 | > 10000 nM | > 10000 nM | 1000 nM | – |
| Cn1ncc(NCc2cccnc2)c1-c1nnc(Nc2ccc3c(c2)OCCO3)o1 | > 2500 nM | 1000 nM | 200 nM | – |
| Nc1nc2ccccc2cc1-c1nnc(Nc2ccc3c(c2)OCO3)o1 | > 2000 nM | 2000 nM | 50 nM | – |
| c1cncc(CNc2ccccc2-c2nnc(Nc3ccc4c(c3)OCO4)o2)c1 | 5 nM | 5 nM | 1 nM | – |
| Nc1csnc1-c1nnc(Nc2ccc3c(c2)OCO3)o1 | > 5000 nM | 4000 nM | 500 nM | EC50 (A549 [1]; [11]): > 20000 nM; Activity (A549 [8]): inactive; IC50 (A549 [6]): > 20000 nM |
| c1ccc(-c2nnc(Nc3ccc4c(c3)OCCO4)o2)c(NCc2ccncc2)c1 | 5 nM | 2 nM | 0.5 nM | EC50 (A549 [1]; [11]): 44.5 nM; EC50 (A549 [1]; a549): Dose-dependent effect; Activity [3]: Active; Activity (A549 [4]): Active; IC50 (A549 [6]): 15 nM; Activity (Bos taurus): Active |
| COc1ccc(-c2nnc(Nc3ccc4c(c3)OCCO4)o2)c(N)c1 | 200 nM | 100 nM | 25 nM | – |
| Nc1ccccc1-c1nnc(Nc2ccc3c(c2)OCCO3)o1 | 100 nM | 20 nM | 1 nM | EC50 (A549 [1]; [11]): 2820 nM; Activity [3]: Active; Activity (A549 [4]): inactive; IC50 (A549 [6]): 1570 nM; Activity (A549 [9]): Active; Activity (Bos taurus): Active |
| Nc1ccccc1-c1nnc(Nc2ccc3c(c2)OCO3)o1 | 1000 nM | 10 nM | 1 nM | EC50 (A549 [1]; [11]): 8550 nM; Activity [3]: Active; Activity (A549 [4]): inactive; IC50 (A549 [6]): 3000 nM; Activity (A549 [9]): Active; Activity (Bos taurus): Active |
| COc1cc(-c2nnc(Nc3ccc4c(c3)OCO4)o2)cc(OC)c1OC | > 5000 nM | 1000 nM | 400 nM | Activity (Paracentrotus lividus [10]): Toxic |
| Nc1csnc1-c1nnc(Nc2ccc(Cl)cc2)o1 | 500 nM | 500 nM | 200 nM | – |
| c1cncc(CNc2cn[nH]c2-c2nnc(Nc3ccc4c(c3)OCO4)o2)c1 | > 10000 nM | > 10000 nM | 1000 nM | – |
| c1ccc(-c2nnc(Nc3ccc4c(c3)OCCO4)o2)c(NCc2ccns2)c1 | 5000 nM | 5000 nM | 2000 nM | – |
| COC(=O)Nc1nc2cc(C(=O)c3cccs3)ccc2[nH]1 [NOCODAZOLE] | 100 nM | 10 nM | 5 nM | EC50 (A549 [1]; [11]): 106 nM; IC50 (A549 [6]): 36.6 nM |
| Nc1cc2c(cc1-c1nnc(Nc3ccc4c(c3)OCO4)o1)OCO2 | 200 nM | 500 nM | 50 nM | – |
| c1cc(CNc2csnc2-c2nnc(Nc3ccc4c(c3)OCO4)o2)ccn1 | 20 nM | 5 nM | 2 nM | – |
| COc1cc(N)c(-c2nnc(Nc3ccc4c(c3)OCO4)o2)c(OC)c1 | 1000 nM | 200 nM | 50 nM | – |
| c1cncc(CNc2csnc2-c2nnc(Nc3ccc4c(c3)OCO4)o2)c1 | 50 nM | 50 nM | 5 nM | – |
| c1ccc(-c2nnc(Nc3ccc4c(c3)OCO4)o2)c(NCc2ccncc2)c1 | 5 nM | 2 nM | 0.5 nM | – |
| Clc1ccc(Nc2nnc(-c3nscc3NCc3cccnc3)o2)cc1 | > 2500 nM | 2000 nM | 500 nM | – |
| Nc1[nH]ncc1-c1nnc(Nc2ccc3c(c2)OCO3)o1 | > 20000 nM | > 20000 nM | > 20000 nM | – |
| c1cncc(CNc2ccccc2-c2nnc(Nc3ccc4c(c3)OCCO4)o2)c1 | 5 nM | 5 nM | 1 nM | – |
| COc1ccc(/C=C\c2cc(OC)c3c(c2)OCO3)cc1O [Combretastatin A-2] | 50 nM | 10 nM | 2 nM | – |
| CS(=O)(=O)c1ccc(Nc2nnc(-c3ccccc3N)o2)cc1 | > 5000 nM | > 4000 nM | 4000 nM | – |
| COc1cc([C@@H]2c3cc4c(cc3[C@H](O)[C@H]3COC(=O)[C@H]23)OCO4)cc(OC)c1OC [PODOFILOX] | 500 nM | 50 nM | 20 nM | – |
| c1cncc(CNc2csnc2-c2nnc(Nc3ccc4c(c3)OCCO4)o2)c1 | 100 nM | 10 nM | 5 nM | – |
